Assay results: ChEMBL document CHEMBL1932986, “Synthesis and in vitro antimycobacterial activity of compounds derived from (R)- and (S)-2-amino-1-butanol - The crucial role of the configuration” (Eur J Med Chem, 2012)
In brackets after ≈: the same amount, converted by molar mass. Activity calls are given as the source filed them. No cut-off for these calls is given here.

Legend:
Saccharomyces cerevisiae [1] = experiment: Antifungal activity against Saccharomyces cerevisiae ATCC 9763 at 12.5 mg/ml after 72 hrs by agar diffusion test; format: functional; settings: ATCC 9763, 72 h, read-out: DIZ
Method in brief: (§1)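 Agar diffusion: yeasts grown on yeast peptone dextrose agar and fungi on potato dextrose agar. Wells are filled with […] of compound solution in DMSO at various concentrations, and the clear-zone diameter is measured. Bracketed values give the lowest concentration (mg/ml) that produces a zone >11 mm. A first screen is run at 50 mg/ml.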

Penicillium chrysogenum [2] = experiment: Antifungal activity against Penicillium chrysogenum CECT 2802 at 2 mg/ml after 72 hrs by agar diffusion test; format: functional, organism-based; method in brief: as §1
Saccharomyces cerevisiae [3] = experiment: Antifungal activity against Saccharomyces cerevisiae ATCC 9763 at 2 mg/ml after 72 hrs by agar diffusion test; format: functional, organism-based; method in brief: as §1
Candida tropicalis [4] = experiment: Antifungal activity against Candida tropicalis ATCC 20336 at 2 mg/ml after 72 hrs by agar diffusion test; format: functional, organism-based; method in brief: as §1
Escherichia coli [5] = experiment: Antibacterial activity against Escherichia coli ATCC 8739 at 2 mg/ml after 24 hrs by agar diffusion test; format: functional, organism-based
Method in brief: (§2)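 Agar diffusion: wells in agar filled with […] DMSO solution of compound at various concentrations; diameter of clear zone around application point measured. Bacteria grown 24 h at 37 °C on nutrient agar. Compounds first screened at 50 mg/ml; those active then tested at lower concentrations. Bracketed value = lowest concentration (mg/ml) giving zone >11 mm, reported only if activity retained at ≤1.25 mg/ml.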

Micrococcus luteus [6] = experiment: Antibacterial activity against Micrococcus luteus ATCC 9631 at 2 mg/ml after 24 hrs by agar diffusion test; format: functional, organism-based; method in brief: as §2
Micrococcus luteus [7] = experiment: Antibacterial activity against Sarcina lutea ATCC 9341 at 2 mg/ml after 24 hrs by agar diffusion test; format: functional, organism-based; method in brief: as §2
Staphylococcus aureus [8] = experiment: Antibacterial activity against Staphylococcus aureus NRRL B 313 at 2 mg/ml after 24 hrs by agar diffusion test; format: functional, organism-based
Method in brief: (§3)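 Agar diffusion: bacteria grown 24 h at 37 °C on nutrient agar. Wells in the agar are filled with […] of compound solution in DMSO at various concentrations. The diameter of the clear zone around the application point is measured. Bracketed values give the lowest concentration (mg/ml) that produces a zone >11 mm. A first screen is run at 50 mg/ml.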

Acinetobacter johnsonii [9] = experiment: Antibacterial activity against Acinetobacter johnsonii ATCC 17909 at 2 mg/ml after 24 hrs by agar diffusion test; format: functional; method in brief: as §2
Bacillus cereus [10] = experiment: Antibacterial activity against Bacillus cereus ATCC 11778 at 2 mg/ml after 24 hrs by agar diffusion test; format: functional, organism-based; method in brief: as §2
Bacillus mycoides [11] = experiment: Antibacterial activity against Bacillus mycoides DSMZ 274 at 2 mg/ml after 24 hrs by agar diffusion test; format: functional, organism-based; method in brief: as §2
Priestia megaterium [12] = experiment: Antibacterial activity against Bacillus megaterium NRRL 1353895 at 2 mg/ml after 24 hrs by agar diffusion test; format: functional, organism-based; method in brief: as §2
Bacillus [13] = experiment: Antibacterial activity against Bacillus idosus B 241 at 2 mg/ml after 24 hrs by agar diffusion test; format: functional, organism-based; method in brief: as §2
Bacillus subtilis [14] = experiment: Antibacterial activity against Bacillus subtilis ATCC 6633 at 2 mg/ml after 24 hrs by agar diffusion test; format: functional, organism-based; method in brief: as §2
Bacillus subtilis [15] = experiment: Antibacterial activity against Bacillus subtilis ATCC 6633 assessed as concentration required to produce >11 mm of zone of inhibition after 24 hrs by agar diffusion test; format: functional; method in brief: as §2
Bacillus [16] = experiment: Antibacterial activity against Bacillus idosus B 241 assessed as concentration required to produce >11 mm of zone of inhibition after 24 hrs by agar diffusion test; format: functional; method in brief: as §2
Priestia megaterium [17] = experiment: Antibacterial activity against Bacillus megaterium NRRL 1353895 assessed as concentration required to produce >11 mm of zone of inhibition after 24 hrs by agar diffusion test; format: functional; method in brief: as §2
Bacillus mycoides [18] = experiment: Antibacterial activity against Bacillus mycoides DSMZ 274 assessed as concentration required to produce >11 mm of zone of inhibition after 24 hrs by agar diffusion test; format: functional; method in brief: as §2
Bacillus cereus [19] = experiment: Antibacterial activity against Bacillus cereus ATCC 11778 assessed as concentration required to produce >11 mm of zone of inhibition after 24 hrs by agar diffusion test; format: functional; method in brief: as §2
Acinetobacter johnsonii [20] = experiment: Antibacterial activity against Acinetobacter johnsonii ATCC 17909 assessed as concentration required to produce >11 mm of zone of inhibition after 24 hrs by agar diffusion test; format: functional; method in brief: as §2
[21] = system: Mycobacterium tuberculosis; experiment: Antimycobacterial activity against Mycobacterium tuberculosis H37Rv after 45 days; format: functional
Method in brief: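 Canetti proportion method. Compound in DMSO is added to Löwenstein–Jensen egg medium before coagulation (30 min, 85 °C), tested at three levels plus a lower one where needed. Tubes are inoculated with H37Rv at 10⁵ cells/ml and incubated 45 days at 37 °C. Colony counts versus drug-free control give percentage inhibition.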

Staphylococcus aureus [22] = experiment: Antibacterial activity against Staphylococcus aureus NRRL B 313 assessed as concentration required to produce >11 mm of zone of inhibition after 24 hrs by agar diffusion test; format: functional; method in brief: as §3
Micrococcus luteus [23] = experiment: Antibacterial activity against Sarcina lutea ATCC 9341 assessed as concentration required to produce >11 mm of zone of inhibition after 24 hrs by agar diffusion test; format: functional; method in brief: as §2
Micrococcus luteus [24] = experiment: Antibacterial activity against Micrococcus luteus ATCC 9631 assessed as concentration required to produce >11 mm of zone of inhibition after 24 hrs by agar diffusion test; format: functional; method in brief: as §2
Escherichia coli [25] = experiment: Antibacterial activity against Escherichia coli ATCC 8739 assessed as concentration required to produce >11 mm of zone of inhibition after 24 hrs by agar diffusion test; format: functional; method in brief: as §2
Candida tropicalis [26] = experiment: Antifungal activity against Candida tropicalis ATCC 20336 assessed as concentration required to produce >11 mm of zone of inhibition after 72 hrs by agar diffusion test; format: functional; method in brief: as §1
Saccharomyces cerevisiae [27] = experiment: Antifungal activity against Saccharomyces cerevisiae ATCC 9763 assessed as concentration required to produce >11 mm of zone of inhibition after 72 hrs by agar diffusion test; format: functional; method in brief: as §1
Penicillium chrysogenum [28] = experiment: Antifungal activity against Penicillium chrysogenum CECT 2802 assessed as concentration required to produce >11 mm of zone of inhibition after 72 hrs by agar diffusion test; format: functional; method in brief: as §1
Bacillus subtilis [29] = experiment: Antibacterial activity against Bacillus subtilis ATCC 6633 at 50 mg/ml after 24 hrs by agar diffusion test; format: functional; settings: ATCC 6633, 24 h, read-out: DIZ; method in brief: as §2
Bacillus [30] = experiment: Antibacterial activity against Bacillus idosus B 241 at 50 mg/ml after 24 hrs by agar diffusion test; format: functional; settings: B 241, 24 h, read-out: DIZ; method in brief: as §2
Priestia megaterium [31] = experiment: Antibacterial activity against Bacillus megaterium NRRL 1353895 at 50 mg/ml after 24 hrs by agar diffusion test; format: functional; settings: NRRL 1353895, 24 h, read-out: DIZ; method in brief: as §2
Bacillus mycoides [32] = experiment: Antibacterial activity against Bacillus mycoides DSMZ 274 at 50 mg/ml after 24 hrs by agar diffusion test; format: functional; settings: DSMZ 274, 24 h, read-out: DIZ; method in brief: as §2
Bacillus cereus [33] = experiment: Antibacterial activity against Bacillus cereus ATCC 11778 at 50 mg/ml after 24 hrs by agar diffusion test; format: functional; settings: ATCC 11778, 24 h, read-out: DIZ; method in brief: as §2
Acinetobacter johnsonii [34] = experiment: Antibacterial activity against Acinetobacter johnsonii ATCC 17909 at 50 mg/ml after 24 hrs by agar diffusion test; format: functional; settings: ATCC 17909, 24 h, read-out: DIZ; method in brief: as §2
Staphylococcus aureus [35] = experiment: Antibacterial activity against Staphylococcus aureus NRRL B 313 at 50 mg/ml after 24 hrs by agar diffusion test; format: functional; settings: NRRL B 313, 24 h, read-out: DIZ; method in brief: as §3
Micrococcus luteus [36] = experiment: Antibacterial activity against Sarcina lutea ATCC 9341 at 50 mg/ml after 24 hrs by agar diffusion test; format: functional; settings: ATCC 9341, 24 h, read-out: DIZ; method in brief: as §3
Micrococcus luteus [37] = experiment: Antibacterial activity against Micrococcus luteus ATCC 9631 at 50 mg/ml after 24 hrs by agar diffusion test; format: functional; settings: ATCC 9631, 24 h, read-out: DIZ; method in brief: as §2
Escherichia coli [38] = experiment: Antibacterial activity against Escherichia coli ATCC 8739 at 50 mg/ml after 24 hrs by agar diffusion test; format: functional; settings: ATCC 8739, 24 h, read-out: DIZ; method in brief: as §2
Candida tropicalis [39] = experiment: Antifungal activity against Candida tropicalis ATCC 20336 at 50 mg/ml after 72 hrs by agar diffusion test; format: functional; settings: ATCC 20336, 72 h, read-out: DIZ; method in brief: as §1
Saccharomyces cerevisiae [40] = experiment: Antifungal activity against Saccharomyces cerevisiae ATCC 9763 at 50 mg/ml after 72 hrs by agar diffusion test; format: functional; settings: ATCC 9763, 72 h, read-out: DIZ; method in brief: as §1
Penicillium chrysogenum [41] = experiment: Antifungal activity against Penicillium chrysogenum CECT 2802 at 50 mg/ml after 72 hrs by agar diffusion test; format: functional; settings: CECT 2802, 72 h, read-out: DIZ; method in brief: as §1

SMILES: CCC(C)n1ncn(-c2ccc(N3CCN(c4ccc(OCC5COC(Cn6cncn6)(c6ccc(Cl)cc6Cl)O5)cc4)CC3)cc2)c1=O (stereo unspecified) [ITRACONAZOLE]
- zone of inhibition at 12500 µg/mL (Saccharomyces cerevisiae [1]): 30 mm

SMILES: CC[C@H](COC(C)=O)N1C(=O)C=CC1=O
- diameter of the inhibition zone (DIZ) (Penicillium chrysogenum [2]): inactive
- diameter of the inhibition zone (DIZ) (Saccharomyces cerevisiae [3]): inactive
- diameter of the inhibition zone (DIZ) (Candida tropicalis [4]): inactive
- diameter of the inhibition zone (DIZ) (Escherichia coli [5]): inactive
- diameter of the inhibition zone (DIZ) (Micrococcus luteus [6]): inactive
- diameter of the inhibition zone (DIZ) (Micrococcus luteus [7]): inactive
- diameter of the inhibition zone (DIZ) (Staphylococcus aureus [8]): inactive
- diameter of the inhibition zone (DIZ) (Acinetobacter johnsonii [9]): inactive
- diameter of the inhibition zone (DIZ) (Bacillus cereus [10]): inactive
- diameter of the inhibition zone (DIZ) (Bacillus mycoides [11]): inactive
- diameter of the inhibition zone (DIZ) (Priestia megaterium [12]): inactive
- diameter of the inhibition zone (DIZ) (Bacillus [13]): inactive
- diameter of the inhibition zone (DIZ) (Bacillus subtilis [14]): inactive
- Activity (Bacillus subtilis [15]): 0.06 mg/mL
- Activity (Bacillus [16]): 0.06 mg/mL
- Activity (Priestia megaterium [17]): 0.06 mg/mL
- Activity (Bacillus mycoides [18]): 0.06 mg/mL
- Activity (Bacillus cereus [19]): 0.0125 mg/mL
- Activity (Acinetobacter johnsonii [20]): 0.06 mg/mL
- MIC [21]: 23.7 µM (≈ 5 µg/mL)
- Activity (Staphylococcus aureus [22]): 0.06 mg/mL
- Activity (Micrococcus luteus [23]): 0.06 mg/mL
- Activity (Micrococcus luteus [24]): 0.3 mg/mL
- Activity (Escherichia coli [25]): 1.25 mg/mL
- Activity (Candida tropicalis [26]): 0.006 mg/mL
- Activity (Saccharomyces cerevisiae [27]): 0.006 mg/mL
- Activity (Penicillium chrysogenum [28]): 0.0125 mg/mL
- zone of inhibition at 50000 µg/mL (Bacillus subtilis [29]): 40 mm
- zone of inhibition at 50000 µg/mL (Bacillus [30]): 35 mm
- zone of inhibition at 50000 µg/mL (Priestia megaterium [31]): 40 mm
- zone of inhibition at 50000 µg/mL (Bacillus mycoides [32]): 38 mm
- zone of inhibition at 50000 µg/mL (Bacillus cereus [33]): 40 mm
- zone of inhibition at 50000 µg/mL (Acinetobacter johnsonii [34]): 39 mm
- zone of inhibition at 50000 µg/mL (Staphylococcus aureus [35]): > 40 mm
- zone of inhibition at 50000 µg/mL (Micrococcus luteus [36]): 38 mm
- zone of inhibition at 50000 µg/mL (Micrococcus luteus [37]): 38 mm
- zone of inhibition at 50000 µg/mL (Escherichia coli [38]): 29 mm
- zone of inhibition at 50000 µg/mL (Candida tropicalis [39]): > 40 mm
- zone of inhibition at 50000 µg/mL (Saccharomyces cerevisiae [40]): > 40 mm
- zone of inhibition at 50000 µg/mL (Penicillium chrysogenum [41]): > 40 mm
